Here are results for 19 molecules from ChEMBL document CHEMBL5506001 (J Med Chem, 2024).

Values after ≈ are worked out from the molar mass of the structure shown. Active and inactive are the calls of the source. No cut-off for these calls is given here.

For data set [1], the species on record is Oryctolagus cuniculus. The following applies: Fast skeletal myofibrils.
The target of data set [2] is cGMP-inhibited 3',5'-cyclic phosphodiesterase 3A (Homo sapiens, UniProt Q14432). Put plainly: Inhibition of PDE3A (unknown origin) using cAMP as substrate preincubated for 20 mins followed by substrate addition measured after 30 mins by HTS assay. A digest of the protocol:
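PDE3A preincubated with compound in 50 mM Tris, 5 mM MgCl₂, pH 7.5, for 20 min at room temperature. Then 0.2 µM cAMP substrate added for 30 min at room temperature, followed by a PDELight stop/detection mix.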

For data set [3], the species on record is Bos taurus. Put plainly: Activation of full-length myosin ATPase activity in bovine slow skeletal myofibrils in presence of CaCl2 and ATP by HTS assay. The class given is tissue-based. The following applies: filed as activator. In short, it runs like this:
(§1)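 Calcium-stimulated ATPase activity of cardiac myofibrils (bovine), slow skeletal myofibrils (bovine masseter), fast skeletal myofibrils (rabbit) or chicken gizzard smooth muscle myosin; 10-point dose response up to 40 μM.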

The species named for data set [4] is Bos taurus. Put plainly: Activation of full-length myosin ATPase activity in bovine Cardiomyofibril in presence of CaCl2 and ATP by HTS assay. The class given is tissue-based. In short, it runs like this: as §1
The species entered for data set [5] is Gallus gallus. The note with it: Gizzard.
A short description of data set [6]: Solubility of compound at pH 6.8 incubated for 12 hrs by HPLC analysis. The class given is physicochemical. The following applies: buffer, pH 6.8, 12 h. In short, it runs like this: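 Agitated 12 h at room temperature in pH 6.8 monopotassium phosphate JP2 buffer, filtered, quantified by HPLC against a standard.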
A short description of data set [7]: Half life in Sprague-Dawley rat at 0.5 mg/kg,iv administered as bolus injection measured after 24 hrs by HPLC analysis. It counts as ADME, organism-based. The note with it: in vivo. In short, it runs like this:
(§2)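 Male Sprague-Dawley rats given a single intravenous bolus; blood sampled from just before dosing to 24 h after; compound in blood or plasma measured by HPLC against a standard.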

Data set [8] in a line: Plasma protein binding in rat assessed as unbound fraction at 5 uM incubated for 6 hrs by equilibrium dialysis based HPLC analysis. It counts as ADME, cell-free. In short, it runs like this:
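Equilibrium dialysis: compound added at 5 μM to the buffer chamber, shaken against rat plasma for 6 h at 37 °C. Both chambers analysed by HPLC against standards; reported as % unbound.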

Data set [9] can be described thus: Clearance in Sprague-Dawley rat at 0.5 mg/kg,iv administered as bolus injection measured after 24 hrs by HPLC analysis. The class given is ADME, organism-based. The following applies: in vivo. A digest of the protocol: as §2
A short description of data set [10]: Volume of distribution in Sprague-Dawley rat at 0.5 mg/kg,iv administered as bolus injection measured after 24 hrs by HPLC analysis. The class given is ADME, organism-based. The following applies: in vivo. A digest of the protocol: as §2
Data set [11] is filed under the species Bos taurus. Put plainly: Activation of Myosin S1 ATPase activity in bovine Cardiomyofibril at 40 uM in presence of bovine cardiac thin filament. The class given is tissue-based. The note with it: filed as activator.
Data set [12] is filed under the species Oryctolagus cuniculus. Put plainly: Activation of Myosin S1 ATPase activity in rabbit fast skeletal myofibrils at 40 uM in presence of bovine cardiac thin filament. It counts as tissue-based. The following applies: filed as activator.
The species named for data set [13] is Gallus gallus. The experiment in a line: Activation of full-length myosin ATPase activity in chicken Gizzard at 0.01 to 40 uM in presence of CaCl2 and ATP by HTS assay. The following applies: dose 0.01-40 µM.
Data set [14] is filed under the species Bos taurus. Put plainly: Activation of full-length myosin ATPase activity in bovine slow skeletal myofibrils at 0.01 to 100 uM in presence of CaCl2 and ATP by HTS assay. It counts as tissue-based. The following applies: dose 0.01-100 µM.
The subject of data set [15] is Cardiac muscle cell. The experiment in a line: Induction of Sprague-Dawley rat Cardiomyocyte contractility assessed as increase in myocyte relaxation time at 10 uM incubated for 5 mins by imaging analysis relative to control. The arrangement: scale not given: the % may be the effect or the level left. It counts as functional.
Data set [16] relates to Cardiac muscle cell. Put plainly: Induction of Sprague-Dawley rat Cardiomyocyte contractility assessed as increase in myocyte relaxation velocity at 10 uM incubated for 5 mins by imaging analysis relative to control. The class given is functional. The arrangement: scale not given: the % may be the effect or the level left.
For data set [17], the species on record is Bos taurus. Put plainly: Activation of full-length myosin ATPase activity in bovine Cardiomyofibril at 0.01 to 100 uM in presence of CaCl2 and ATP by HTS assay. The class given is tissue-based. The following applies: dose 0.01-100 µM.
Data set [18] concerns Cardiac muscle cell. The experiment in a line: Induction of Sprague-Dawley rat Cardiomyocyte contractility assessed as increase in myocyte fractional shortening at 10 uM incubated for 5 mins by imaging analysis. It counts as functional, cell-based.
Data set [19] concerns Cardiac muscle cell. Put plainly: Induction of Sprague-Dawley rat Cardiomyocyte contractility by measuring myocyte relaxation velocity at 10 uM incubated for 5 mins by imaging analysis. It counts as functional.
The species entered for data set [20] is Oryctolagus cuniculus. Put plainly: Activation of full-length myosin ATPase activity in rabbit fast skeletal myofibrils at 0.01 to 40 uM in presence of CaCl2 and ATP by HTS assay. The note with it: dose 0.01-40 µM.
Data set [21] concerns Cardiac muscle cell. The experiment in a line: Induction of Sprague-Dawley rat Cardiomyocyte contractility by measuring myocyte relaxation time at 10 uM incubated for 5 mins by imaging analysis. It counts as functional.

Sequence of cGMP-inhibited 3',5'-cyclic phosphodiesterase 3A (Q14432 whole entry): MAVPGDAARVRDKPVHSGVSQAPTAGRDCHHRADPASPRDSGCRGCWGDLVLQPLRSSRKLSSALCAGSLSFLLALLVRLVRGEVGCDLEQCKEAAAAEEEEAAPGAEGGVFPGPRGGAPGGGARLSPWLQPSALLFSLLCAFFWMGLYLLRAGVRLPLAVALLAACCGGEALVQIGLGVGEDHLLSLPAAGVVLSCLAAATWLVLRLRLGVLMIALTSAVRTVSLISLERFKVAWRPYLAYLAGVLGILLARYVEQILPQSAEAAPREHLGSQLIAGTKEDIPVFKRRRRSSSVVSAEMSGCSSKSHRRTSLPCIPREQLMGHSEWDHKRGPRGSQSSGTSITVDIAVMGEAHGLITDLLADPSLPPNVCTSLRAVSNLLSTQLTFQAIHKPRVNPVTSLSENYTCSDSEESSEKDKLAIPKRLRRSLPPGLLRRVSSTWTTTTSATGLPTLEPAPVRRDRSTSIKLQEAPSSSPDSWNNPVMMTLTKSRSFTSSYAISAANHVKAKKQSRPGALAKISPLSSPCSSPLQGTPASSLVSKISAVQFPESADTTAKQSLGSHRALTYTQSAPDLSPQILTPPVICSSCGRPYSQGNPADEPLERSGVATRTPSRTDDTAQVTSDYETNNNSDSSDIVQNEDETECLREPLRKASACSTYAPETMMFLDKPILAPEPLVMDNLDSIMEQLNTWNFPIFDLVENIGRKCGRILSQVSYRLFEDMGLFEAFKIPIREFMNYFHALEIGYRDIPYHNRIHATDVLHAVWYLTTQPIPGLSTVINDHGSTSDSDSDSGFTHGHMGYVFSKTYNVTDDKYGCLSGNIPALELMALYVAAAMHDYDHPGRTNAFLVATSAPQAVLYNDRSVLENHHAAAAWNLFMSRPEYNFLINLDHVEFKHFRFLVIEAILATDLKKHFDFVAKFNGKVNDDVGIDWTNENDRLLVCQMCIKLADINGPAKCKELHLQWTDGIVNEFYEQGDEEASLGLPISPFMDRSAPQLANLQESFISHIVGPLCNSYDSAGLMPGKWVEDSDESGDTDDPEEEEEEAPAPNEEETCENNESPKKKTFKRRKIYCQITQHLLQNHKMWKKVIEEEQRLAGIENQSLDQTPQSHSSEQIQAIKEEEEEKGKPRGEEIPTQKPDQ

The term IC50 denotes the concentration needed to halve the response being measured. In general, solubility refers to the concentration that dissolves in the medium under given conditions. `O=c1[nH]c(=O)c2cc(S(=O)(=O)Nc3ccc(-c4ccccc4)cc3)ccc2[nH]1`: the EC40 was above 39.2 µM in [1], below 0.1 µM in data set [3], below 0.1 µM in data set [4] (filed as activator) and above 39.2 µM in data set [5]. In addition, the IC50 in data set [2] came out at 4.6 µM. In addition, the solubility in data set [6] turned out to be 2.4 µM (≈ 0.944 µg/mL).
For the molecule `C[C@@H]1C[C@H](C)CN(c2ccc(NS(=O)(=O)c3ccc4c(c3)c(=O)[nH]c(=O)n4C)cn2)C1`, the EC40 in [4] (filed as activator) was 11.1 µM.
`C[C@H]1C[C@H](C)CN(c2ccc(NS(=O)(=O)c3ccc4c(c3)c(=O)[nH]c(=O)n4C)cn2)C1`: the EC40 in data set [4] (filed as activator) was 21.9 µM.
On to `O=c1[nH]c(=O)c2cc(S(=O)(=O)Nc3cnc(-c4ccccc4)nc3)ccc2[nH]1`, for which the EC40 in [4] was above 39 µM.
On the same count and under the same terms, in the case of `Cn1c(=O)[nH]c(=O)c2cc(S(=O)(=O)Nc3ccc(N4CCCCC4)nc3)ccc21` it was above 30 µM.
As usually defined, the fraction unbound is free concentration divided by total concentration. The clearance is the volume of plasma or blood freed of the substance per unit of time. `COc1cc2nc(C)[nH]c(=O)c2cc1S(=O)(=O)Nc1ccc(N2C[C@H](C)C[C@@H](C)C2)nc1` displayed an IC50 in data set [2] above 40 µM. Besides, the t1/2 in data set [7] amounted to 2.3 h. The EC40 in data set [4] (filed as activator) was found to be 0.7 µM. The unbound share (fraction unbound) at 6 h, 5 µM in data set [8] came out at 0.008. In addition, the clearance in [9] is 0.1 mL/min/kg.
Usually Vd stands for a proportionality between amount in the body and measured concentration, not a real space. In [2], `CNc1cc2nc(C)[nH]c(=O)c2cc1S(=O)(=O)Nc1ccc(N2C[C@H](C)C[C@@H](C)C2)nc1` gave a half-inhibitory concentration (IC50) above 40 µM. Moreover, in data set [7], the t1/2 came to 1.1 h. Moreover, the EC40 in [4] (filed as activator) was 1.4 µM. The fraction unbound at 6 h, 5 µM in data set [8] turned out to be 0.012. Also, the Vd in data set [10] was determined as 1.8 L/kg. Further, the clearance in data set [9] was found to be 3.3 mL/min/kg.
Consider `O=c1[nH]c2ccc(S(=O)(=O)Nc3ccc(-c4ccccc4)cc3)cc2[nH]1`, for which the EC40 in data set [4] (filed as activator) came out at 5.5 µM. Besides, the outcome in data set [11] and in [12] was Active.
On to `C[C@@H]1C[C@@H](C)CN(c2ccc(NS(=O)(=O)c3ccc4c(c3)c(=O)[nH]c(=O)n4C)cn2)C1`, for which the EC40 in data set [4] (filed as activator) was found to be 0.5 µM.
For the molecule `Cc1nc2cc(OCCN3CCOCC3)c(S(=O)(=O)Nc3ccc(N4C[C@H](C)C[C@@H](C)C4)nc3)cc2c(=O)[nH]1`, the IC50 in [2] was above 40 µM. Moreover, the t1/2 in data set [7] was found to be 0.6 h. Moreover, in [4] (filed as activator), the EC40 is 0.7 µM. Moreover, the fraction unbound at 6 h, 5 µM in data set [8] amounted to 0.037. This molecule also had a Vd in data set [10] of 3.8 L/kg. In data set [9], this molecule registered a clearance of 7.1 mL/min/kg.
Take `O=c1[nH]c(=O)c2cc(S(=O)(=O)Nc3ccc(-c4ccccc4)cn3)ccc2[nH]1`: the EC40 in data set [4] (filed as activator) came to 18 µM.
The same measure, in the same setting: in the case of `C[C@@H]1CCCN(c2ccc(NS(=O)(=O)c3ccc4c(c3)c(=O)[nH]c(=O)n4C)cn2)C1` it was 4.3 µM.
On to `Cc1nc2ccc(S(=O)(=O)Nc3ccc(N4C[C@H](C)C[C@@H](C)C4)nc3)cc2c(=O)[nH]1`, for which, in [2], the 50% inhibitory concentration (IC50) was above 40 µM. Besides, in data set [4] (filed as activator), the EC40 was found to be 4.5 µM.
On to `O=c1[nH]c(=O)c2cc(S(=O)(=O)Nc3ccc(N4CCCCCC4)cc3)ccc2[nH]1`, for which the EC40 is above 39.2 µM in data set [1], 1.7 µM in data set [3], 1.1 µM in data set [4] (filed as activator) and above 39.2 µM in data set [5]. Further, the IC50 in data set [2] came to 2.3 µM. For the same molecule, the result in data set [13], in [14], in data set [17] and in data set [20] was inactive. Besides, the Activity amounted to 30% in data set [15], 23% in [16] and 55.4 um/s in data set [19]. In addition, the solubility in data set [6] was 2.3 µM (≈ 0.953 µg/mL). The result in data set [18], in [11] and in data set [12] was Active. The molecule also came in with a Time in data set [21] of 0.308 s.
For `C[C@H]1CCCN(c2ccc(NS(=O)(=O)c3ccc4c(c3)c(=O)[nH]c(=O)n4C)cn2)C1`, in data set [4], the EC40 was above 33 µM.
In [2], `Cn1c(=O)[nH]c(=O)c2cc(S(=O)(=O)Nc3ccc(-c4ccccc4)cc3)ccc21` displayed an IC50 of 4.6 µM. The EC40 in data set [4] (filed as activator) is below 0.1 µM.
Take `CN(c1ccc(-c2ccccc2)cc1)S(=O)(=O)c1ccc2[nH]c(=O)[nH]c(=O)c2c1`: the EC40 in data set [4] is above 39 µM.
For `O=c1[nH]c(=O)c2cc(S(=O)(=O)Nc3ccc(-c4ccccc4)nc3)ccc2[nH]1`, in [4] (filed as activator), the EC40 is 5.3 µM.
`O=c1[nH]c(=O)c2cc(S(=O)(=O)Nc3ccccc3)ccc2[nH]1`: in [4], the EC40 was above 39 µM.
